From PubChem
GPR7 antag = blocks human GPR7 receptor signaling | GPR7-expressing cells, fluorescence antagonist assay | inhibition, % at 4.4 µM | 290,000 compounds, 1.1% hits | AID 1861; in the data active = inhibition above about 16%, passing the limit was not always enough;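 also: cells stimulated with the agonist NPW; 0% = agonist with vehicle and 100% = vehicle without agonist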
Target sequence (P48145 whole entry, looked up): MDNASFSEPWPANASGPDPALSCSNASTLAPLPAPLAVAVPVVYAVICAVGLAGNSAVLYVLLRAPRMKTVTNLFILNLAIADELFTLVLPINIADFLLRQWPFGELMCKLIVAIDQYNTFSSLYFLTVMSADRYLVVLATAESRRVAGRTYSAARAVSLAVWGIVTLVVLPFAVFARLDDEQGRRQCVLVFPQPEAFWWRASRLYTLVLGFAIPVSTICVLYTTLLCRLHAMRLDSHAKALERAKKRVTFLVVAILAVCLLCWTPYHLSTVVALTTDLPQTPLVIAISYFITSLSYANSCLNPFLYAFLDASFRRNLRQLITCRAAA
zfTRPN1 agonist = agonists of zebrafish TRPN1 channel; 220,000 compounds, 0.18% hits; HEK293 zebrafish TRPN1-YFP, Fluo-8 calcium fluorescence; 100% = response to 87 µM carbachol; activation, % at 3 µM; AID 1424;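 active = activation above its plate's cutoff, the mean activation of test wells on that plate plus 3 SD, cut at about 19% in these data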;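 also: 0% = DMSO alone and 100% = 87 µM carbachol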
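Material: zebrafish TRPN1-YFP in HEK293 cells; Doses: single test compound dose, 3 µM nominal, 0.3% DMSO; Timing: dye loading 1 h at 37 °C, then 30 min room temperature; Technique: intracellular calcium fluorescence with Fluo-8; Benchmarks: high carbachol 87 µM, low DMSO alone.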
TRPML3 agonist = agonists of human TRPML3 channel; Q8TDD5; HEK293 TRPML3-YFP, Fluo-8 calcium fluorescence; 100% = the carbachol control signal; activation, % at 3 µM; 220,000 compounds, 0.29% hits;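 active = activation above its plate's cutoff, the mean activation of the plate's test wells plus 3 SD, cut at about 12% in these data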;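 also: 0% = DMSO only wells and 100% = carbachol wells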
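Test system – HEK293 line with stable expression of human TRPML3-YFP channel · Control set – carbachol 87 µM final as high control (100%), DMSO as low control (0%) · Signal – Fluo-8 calcium dye fluorescence, ex 470-495, em 515-575 nm · Incubation – 1-h 37 °C dye load, 5-s basal, 120-s post-compound reads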
TAAR1 antag = human TAAR1 antagonism; AID 624466; CHO RD-HGA16 TAAR1, Fluo-8 calcium fluorescence, antagonist; 360,000 compounds, 1.5% hits; inhibition, % at 3 µM;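 active = inhibition above a per-plate cutoff, the mean inhibition of test compounds on that plate plus 3 SD, cut at about 49% in these data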;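 also: 0% = DMSO plus EC80 beta-PEA response and 100% = DMSO alone without agonist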
Target sequence (Q96RJ0 whole entry, looked up): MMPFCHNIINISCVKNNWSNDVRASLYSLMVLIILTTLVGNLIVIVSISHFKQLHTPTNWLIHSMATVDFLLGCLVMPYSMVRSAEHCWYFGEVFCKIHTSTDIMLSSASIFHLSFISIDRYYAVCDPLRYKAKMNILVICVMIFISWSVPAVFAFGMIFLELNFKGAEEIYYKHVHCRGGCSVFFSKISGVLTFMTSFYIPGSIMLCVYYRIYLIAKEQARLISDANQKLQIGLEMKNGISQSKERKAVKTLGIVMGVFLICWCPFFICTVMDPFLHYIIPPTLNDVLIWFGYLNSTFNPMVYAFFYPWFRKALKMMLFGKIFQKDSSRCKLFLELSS
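test system = CHO RD-HGA16 cells bearing hTAAR1 | replication = singlicate | controls = DMSO-only wells and EC80 β-PEA-stimulated wells | reagent = EC80 β-phenethylamine stimulus | read-out basis = percent inhibition of PEA-evoked calcium signal, max/basal emission ratio | schedule = seeding 17-24 h prior, 75-min 37 °C, 30-min RT dye loading | signal = kinetic Fluo-8 calcium fluorescence measurement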
LANA-H2B inh = blocks KSHV LANA binding to histone H2A/H2B; Q9QR71; inhibition, % (test concentration not listed); cell-free LANA-H2A/H2B peptide, fluorescence polarization; AID 2629; 320,000 compounds, 0.6% hits; in the data active = inhibition mostly above about 10%, no sharp cut-off; inactive = mostly below about 6.7%
TAAR1 agonist = agonists of human TAAR1; activation, % at 3 µM; Q96RJ0; CHO RD-HGA16 TAAR1, Fluo-8 calcium fluorescence; vehicle wells 0%, saturating PEA agonist 100%; 360,000 compounds, 0.99% hits;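 active = activation above the mean activation of all test compounds in the run plus 3 SD, cut at about 38% in these data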
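System: CHO-derived RD-HGA16 cells with stable Gα16 and human TAAR1. Times: 17-24 h plating, Fluo-8 75 min 37 °C, 30 min RT. Measured by: calcium-sensitive Fluo-8 signal, excitation 470-495, emission 515-575 nm. Read-out basis: % activation relative to PEA EC100 response. Control set: DMSO and PEA EC100. Repeats: no replicates (n 1).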
Active calls of the source: *; nt = no result shown; + = active, no number. Most compounds without a hit are left out; they make up all but 3.4% or so of the library.

SMILES	GPR7 antag	zfTRPN1 agonist	TRPML3 agonist	TAAR1 antag	LANA-H2B inh	TAAR1 agonist
NC(COCc1ccccc1)c1csc(Nc2ccc(C(F)(F)F)cn2)n1 (stereo not given)	nt	nt	nt	3	nt	36
Cc1ccc(CNC(=O)Nc2ccc3c(c2)N(C)C(=O)CS3)cc1	-9	0	0	21	-1	9
O=CNc1cc(-c2cccc(O)c2)cn2c(-c3ccc(F)cc3)cnc12	nt	nt	nt	18	nt	7
C[C@@H]1C=CCCO[C@]12C(=O)N(Cc1ccc(Br)cc1)c1ccccc12	nt	nt	nt	-9	nt	0
COc1ccc(-c2cccc3c4c([nH]c23)[C@@H]2C[C@H]3[C@@H](C(=O)N2CC4)[C@H](C)ON3C)cc1	nt	nt	nt	3	nt	2
CCOc1ccccc1OCC(=O)Nc1ccc(N2CCCCC2)cc1	17*	3	0	0	4	2
COc1cc(C(=O)OC(C)C(=O)Nc2ccc3c(c2)OCO3)ccc1OCc1c(C)noc1C (stereo not given)	-1	1	0	-2	-4	7
Cc1ccc(SCc2c(C(=O)N/N=C/c3ccncc3)nnn2-c2nonc2N)cc1	-3	nt	nt	50*	-3	12
CCOC(=O)NC(NCC(O)c1ccccc1)(C(F)(F)F)C(F)(F)F (stereo not given)	-12	0	1	56*	-1	67*
Cc1cc(C)c(NC(=O)CSCc2nc3sc(C)c(C)c3c(=O)[nH]2)c(Cl)c1	nt	nt	nt	-1	55*	1
CCN(Cc1nc2cc(Cl)ccc2c(=O)[nH]1)C(=O)c1cccc(OCc2c(C)noc2C)c1	nt	nt	nt	-12	91*	2
CCS(=O)(=O)CCn1c([N+](=O)[O-])cnc1C	-7	0	0	-5	11*	0
Cc1cc(Nc2ccc(OC(F)F)cc2)cc(=O)n1-c1ccc(OC(F)F)cc1	nt	nt	nt	13	nt	0
CSCCC(NS(=O)(=O)c1ccccc1F)C(=O)NCc1ccncc1 (stereo not given)	nt	nt	nt	13	-1	0
O=C(c1ccc(COc2ccc(Cl)cc2)o1)N1CCN(Cc2ccc3c(c2)OCO3)CC1	-12	2	0	52*	-1	6
CC(C)N1C(=O)S/C(=C/c2ccc(Sc3nc4ccccc4[nH]3)o2)C1=O	-11	3	2	32	3	13
Cc1cc(C)cc(N/C(N)=N/c2nc(C)cc(C)n2)c1	-1	3	2	24	0	39*
CSc1cccc(NC(=S)NN/C(=N/S(=O)(=O)c2ccccc2)N2CCCC2)c1	nt	nt	nt	0	nt	2
Cc1nnc(NC(=O)Nc2cccc(Cl)c2)s1	-3	4	1	36	-10	43*
c1ccc(CNc2nc(NCc3cccs3)nc3ccsc23)cc1	nt	nt	nt	81*	nt	52*
O=C(O)c1cccc(NC(=S)NC(NC(=O)c2cccc([N+](=O)[O-])c2)C(Cl)(Cl)Cl)c1 (stereo not given)	-18	0	0	-35	1	-2
C=CCOc1ccc(/C=C2/C(=O)ON=C2C)cc1OC	-8	nt	nt	18	4	38*
C/C(=N/NC(=O)c1cc(-c2cccc([N+](=O)[O-])c2)n[nH]1)c1cccc(O)c1	0	0	0	-17	15*	1
CC[C@@]1(C(=O)OC)N[C@H](CN(C)C(=O)Nc2ccc(OC)cc2)[C@@H]2C(=O)N(Cc3ccccc3)C(=O)[C@@H]21	nt	nt	nt	-19	+	0
COc1ccc(C(=O)Nc2ccccc2C(=O)NCc2ccco2)cc1OC	-14	2	0	54*	0	17
SMILES	GPR7 antag	zfTRPN1 agonist	TRPML3 agonist	TAAR1 antag	LANA-H2B inh	TAAR1 agonist
O=C(Nc1ccc(S(=O)(=O)Nc2ncccn2)cc1)c1cccc([N+](=O)[O-])c1	nt	nt	nt	-20	nt	1
COc1ccc(CNC(=O)c2cc3ccccc3oc2=O)cc1	5	nt	nt	8	-1	4
CC[n+]1ccccc1/C=C1\Sc2ccc(C)cc2N1C	18	nt	nt	4	-70	4
C/C=C(/C)C(=O)OC1c2c(ccc3ccc(=O)oc23)OC(C)(C)C1OC(C)=O (stereo not given)	1	6	4	48	-6	46*
Cc1[nH]n(-c2ccccc2)c(=O)c1C=NCc1ccncc1	-18	0	1	-14	-1	0
O=C(Nc1ccccc1)c1cc(C2COCCN2C(=O)C2CC2)on1 (stereo not given)	nt	nt	nt	3	nt	1
Cc1oc2c(c1C(=O)c1ccc(Cl)cc1)C(=O)C(=O)c1ccccc1-2	28*	1	-1	28	nt	13
O=C(Nc1ccnn1C1CCN(C(=O)c2cccc(C(F)(F)F)c2)CC1)C1CC1	-7	nt	nt	-16	17*	8
COC(=O)C1=C(C)N(Cc2ccc(C(F)(F)F)cc2)C(=NCc2ccc(C(F)(F)F)cc2)NC1c1ccccc1C(F)(F)F (stereo not given)	nt	nt	nt	-31	nt	3
CC(CC12CC3CC(CC(C3)C1)C2)NCc1ccccc1O (stereo not given)	17	nt	nt	1	-1	39*
Cc1ccc2c(c1)C(=O)C(=O)N2CCOc1ccccc1	33*	-2	0	-2	0	0
CCOC(=O)N1CCc2c(sc(N)c2C#N)C1	5	0	0	-21	12	1
NS(=O)(=O)c1ccc(CCNC(=O)C2CCCN2C(=O)c2cccs2)cc1 (stereo not given)	nt	nt	nt	-26	nt	4
Cc1nn(C)c(C(=O)NNC(=S)NCc2ccco2)c1Cl	-7	-1	0	-3	1	1
COC(=O)C1=C(C)N(Cc2ccc(Br)cc2)C(=S)NC1c1cccc(F)c1 (stereo not given)	nt	nt	nt	36	nt	3
CCCCS(=O)(=O)N1CCCc2nc(-c3ccc(F)cc3)ccc21	nt	nt	nt	17	nt	-1
CCc1noc(C)c1C(=O)OCC(=O)NC(=O)c1ccccc1	-16	nt	nt	-9	4	-1
COc1ccc(C(=O)C2CCN(CC(=O)Nc3ccc(OC)cc3OC)CC2)cc1	1	nt	nt	-1	19*	-3
